The text below walks through data of ChEMBL document CHEMBL1144389, “Optimization of purine based PDE1/PDE5 inhibitors to a potent and selective PDE5 inhibitor for the treatment of male ED” (Bioorg Med Chem Lett, 2005).

pIC50: −log10 of the molar value.

Test [1] concerns the target Phosphodiesterases; PDE5 & PDE6 (Homo sapiens) (UniProt O76074+Q13956+P18545+P35913+O43924+P16499+P51160). Kind of test: Relative binding to Phosphodiesterase 6 and Phosphodiesterase 5, ratio of IC50. The class given is protein assay.
Test [2] addresses Phosphodiesterase, PDE1/PDE5 (Homo sapiens) (UniProt O76074+P54750+Q01064+Q14123). As to the kind of experiment: Relative binding to Phosphodiesterase 1 and Phosphodiesterase 5, ratio of IC50. It counts as protein assay.
In test [3] the target is T1, cGMP-specific 3',5'-cyclic phosphodiesterase (Homo sapiens, UniProt O76074). Kind of test: Inhibition of human phosphodiesterase 5.
Test [4] concerns the target Dual 3',5'-cyclic-AMP and -GMP phosphodiesterase 11A (Homo sapiens, UniProt Q9HCR9). As to the kind of experiment: Inhibition of human phosphodiesterase 11.
A short description of test [5]: Inhibitory concentration against human phosphodiesterase 8 activity. Summed up: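 Scintillation proximity assay using a cAMP-PDE SPA kit, with 0.05 μM cAMP as substrate.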
Test [6] deals with cAMP and cAMP-inhibited cGMP 3',5'-cyclic phosphodiesterase 10A (Homo sapiens, UniProt Q9Y233). As to the kind of experiment: Inhibitory concentration against human phosphodiesterase 10.
Sequence of cAMP and cAMP-inhibited cGMP 3',5'-cyclic phosphodiesterase 10A (Q9Y233 whole entry): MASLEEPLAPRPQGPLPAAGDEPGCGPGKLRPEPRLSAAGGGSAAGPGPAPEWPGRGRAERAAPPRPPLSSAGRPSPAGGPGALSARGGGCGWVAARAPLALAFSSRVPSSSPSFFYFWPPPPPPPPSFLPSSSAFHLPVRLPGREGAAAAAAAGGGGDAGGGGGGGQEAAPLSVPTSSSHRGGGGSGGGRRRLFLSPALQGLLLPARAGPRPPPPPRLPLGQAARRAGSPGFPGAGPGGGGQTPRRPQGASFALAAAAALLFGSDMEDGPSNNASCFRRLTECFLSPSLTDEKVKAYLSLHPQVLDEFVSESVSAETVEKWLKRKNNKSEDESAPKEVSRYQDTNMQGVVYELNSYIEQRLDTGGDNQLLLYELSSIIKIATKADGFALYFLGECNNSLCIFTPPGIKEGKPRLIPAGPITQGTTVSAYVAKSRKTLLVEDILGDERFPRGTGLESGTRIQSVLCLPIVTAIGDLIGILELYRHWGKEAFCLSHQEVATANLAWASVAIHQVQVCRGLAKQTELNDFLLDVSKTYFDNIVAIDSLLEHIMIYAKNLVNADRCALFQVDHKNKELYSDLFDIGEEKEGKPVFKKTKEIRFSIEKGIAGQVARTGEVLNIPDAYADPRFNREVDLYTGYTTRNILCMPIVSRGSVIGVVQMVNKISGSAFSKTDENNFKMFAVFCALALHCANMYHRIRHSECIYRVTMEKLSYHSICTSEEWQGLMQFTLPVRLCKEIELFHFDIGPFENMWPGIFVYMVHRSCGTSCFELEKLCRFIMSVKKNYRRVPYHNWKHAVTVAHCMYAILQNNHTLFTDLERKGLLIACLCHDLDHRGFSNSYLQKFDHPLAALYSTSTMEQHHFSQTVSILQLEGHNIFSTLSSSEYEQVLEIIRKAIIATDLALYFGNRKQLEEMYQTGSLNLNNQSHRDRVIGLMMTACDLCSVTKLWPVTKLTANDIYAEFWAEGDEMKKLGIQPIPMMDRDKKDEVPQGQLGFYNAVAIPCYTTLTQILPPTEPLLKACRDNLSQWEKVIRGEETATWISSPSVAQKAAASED
Test [7] deals with cGMP-dependent 3',5'-cyclic phosphodiesterase (Homo sapiens, UniProt O00408). Kind of test: Inhibition of human phosphodiesterase 2.
Sequence of cGMP-dependent 3',5'-cyclic phosphodiesterase (O00408 whole entry): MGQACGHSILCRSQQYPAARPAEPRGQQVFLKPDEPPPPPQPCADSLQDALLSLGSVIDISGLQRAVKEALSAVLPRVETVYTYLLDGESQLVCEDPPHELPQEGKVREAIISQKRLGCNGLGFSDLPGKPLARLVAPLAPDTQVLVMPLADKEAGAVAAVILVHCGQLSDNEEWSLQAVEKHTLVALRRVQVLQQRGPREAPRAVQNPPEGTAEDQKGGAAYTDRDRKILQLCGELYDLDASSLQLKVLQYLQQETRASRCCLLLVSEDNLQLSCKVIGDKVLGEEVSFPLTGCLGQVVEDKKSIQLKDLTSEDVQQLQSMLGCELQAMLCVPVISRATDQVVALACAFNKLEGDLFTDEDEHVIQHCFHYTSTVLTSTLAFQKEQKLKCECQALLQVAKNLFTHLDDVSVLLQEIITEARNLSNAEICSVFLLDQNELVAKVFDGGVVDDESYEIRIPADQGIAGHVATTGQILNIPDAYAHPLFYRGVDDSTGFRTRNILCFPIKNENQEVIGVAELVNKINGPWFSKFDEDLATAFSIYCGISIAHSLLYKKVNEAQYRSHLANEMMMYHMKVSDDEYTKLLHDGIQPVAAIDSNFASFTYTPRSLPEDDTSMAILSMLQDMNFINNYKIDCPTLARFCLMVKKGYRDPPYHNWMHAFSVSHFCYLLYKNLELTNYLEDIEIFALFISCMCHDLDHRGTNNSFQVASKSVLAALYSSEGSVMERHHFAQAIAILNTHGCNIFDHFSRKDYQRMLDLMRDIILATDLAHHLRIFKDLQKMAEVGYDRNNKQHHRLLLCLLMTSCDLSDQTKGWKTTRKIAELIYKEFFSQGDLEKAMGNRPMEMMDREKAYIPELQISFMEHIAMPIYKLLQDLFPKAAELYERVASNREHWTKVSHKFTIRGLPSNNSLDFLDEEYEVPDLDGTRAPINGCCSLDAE
Test [8] concerns the target T1, cGMP-specific 3',5'-cyclic phosphodiesterase. As to the kind of experiment: Percentage inhibition of human phosphodiesterase 5 at 100 nM.
Test [9] deals with Phosphodiesterase 3 (Homo sapiens, UniProt Q14432+Q13370). As to the kind of experiment: Inhibition of human phosphodiesterase 3. It counts as protein assay.
Test [10] concerns the target Phosphodiesterase 7 (Homo sapiens, UniProt Q13946+Q9NP56). Kind of test: Inhibition of human phosphodiesterase 7. The class given is protein assay.
In test [11] the target is High affinity cGMP-specific 3',5'-cyclic phosphodiesterase 9A (Homo sapiens, UniProt O76083). As to the kind of experiment: Inhibition of Phosphodiesterase 9.
Sequence of High affinity cGMP-specific 3',5'-cyclic phosphodiesterase 9A (O76083 whole entry): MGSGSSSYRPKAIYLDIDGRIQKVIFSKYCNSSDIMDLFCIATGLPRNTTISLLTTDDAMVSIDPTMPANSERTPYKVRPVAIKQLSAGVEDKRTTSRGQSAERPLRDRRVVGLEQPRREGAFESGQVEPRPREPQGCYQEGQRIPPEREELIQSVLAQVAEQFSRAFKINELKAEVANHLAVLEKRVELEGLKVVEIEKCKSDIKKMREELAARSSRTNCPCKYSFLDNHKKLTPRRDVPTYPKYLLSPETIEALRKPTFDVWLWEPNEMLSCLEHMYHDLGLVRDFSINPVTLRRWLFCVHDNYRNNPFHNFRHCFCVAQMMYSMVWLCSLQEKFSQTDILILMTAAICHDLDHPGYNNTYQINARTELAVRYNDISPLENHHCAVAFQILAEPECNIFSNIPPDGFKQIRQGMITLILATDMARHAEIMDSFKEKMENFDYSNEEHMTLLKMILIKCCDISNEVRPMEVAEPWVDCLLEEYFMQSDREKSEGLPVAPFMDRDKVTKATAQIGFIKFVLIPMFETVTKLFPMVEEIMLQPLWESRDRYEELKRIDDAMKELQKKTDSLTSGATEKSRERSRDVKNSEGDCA
Test [12] has as its target Phosphodiesterase 1 (Homo sapiens, UniProt P54750+Q01064+Q14123). Kind of test: Inhibition of human phosphodiesterase 1. The class given is protein assay.
For test [13], the target named is Phosphodiesterase 6. Kind of test: Inhibition of human phosphodiesterase 6. The class given is protein assay.
Test [14] deals with Phosphodiesterase 4 (Homo sapiens, UniProt P27815+Q08499+Q07343+Q08493). Kind of test: Inhibition of human phosphodiesterase 4. The class given is protein assay.

Sequence of Dual 3',5'-cyclic-AMP and -GMP phosphodiesterase 11A (Q9HCR9 whole entry): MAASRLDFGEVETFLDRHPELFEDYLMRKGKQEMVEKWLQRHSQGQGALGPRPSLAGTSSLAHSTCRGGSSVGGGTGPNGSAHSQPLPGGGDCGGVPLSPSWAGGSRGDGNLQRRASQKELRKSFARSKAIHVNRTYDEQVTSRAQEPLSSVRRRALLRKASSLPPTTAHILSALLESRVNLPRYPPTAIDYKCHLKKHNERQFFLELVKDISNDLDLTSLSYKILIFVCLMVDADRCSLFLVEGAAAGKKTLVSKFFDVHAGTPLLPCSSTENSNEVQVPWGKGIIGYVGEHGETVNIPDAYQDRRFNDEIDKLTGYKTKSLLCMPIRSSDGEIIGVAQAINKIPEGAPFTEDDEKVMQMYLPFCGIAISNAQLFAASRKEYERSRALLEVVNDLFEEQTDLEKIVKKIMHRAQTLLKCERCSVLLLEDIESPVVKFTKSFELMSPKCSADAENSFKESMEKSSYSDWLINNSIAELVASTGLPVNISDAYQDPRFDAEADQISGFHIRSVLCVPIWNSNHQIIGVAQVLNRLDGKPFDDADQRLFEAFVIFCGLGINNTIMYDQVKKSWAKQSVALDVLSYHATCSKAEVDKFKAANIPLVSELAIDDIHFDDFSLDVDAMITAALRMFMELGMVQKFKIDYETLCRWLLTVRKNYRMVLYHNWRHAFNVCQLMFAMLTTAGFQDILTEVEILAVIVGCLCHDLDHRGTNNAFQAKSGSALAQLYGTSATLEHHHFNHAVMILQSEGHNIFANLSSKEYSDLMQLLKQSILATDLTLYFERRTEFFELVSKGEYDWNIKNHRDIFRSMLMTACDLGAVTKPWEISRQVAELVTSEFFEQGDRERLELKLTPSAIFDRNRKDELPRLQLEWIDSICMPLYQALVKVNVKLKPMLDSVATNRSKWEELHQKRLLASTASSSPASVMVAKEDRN

For the compound `CCN1C(=O)c2[nH]c(Cc3ccccc3)nc2N2C[C@@H](Cc3ccccc3)N=C12`, the Ratio is 1.8 in [1] and above 2220 in test [2].
By pIC50 is commonly meant the IC50 on a negative log10 scale, so that one unit is a factor of ten. High values mean a low IC50, low ones a high IC50. `CCN1C(=O)c2nc(Cl)n(Cc3ccccc3)c2N2C[C@@H](Cc3ccccc3)N=C12`: the Ratio in test [1] stood at 7.3. In [3], this compound showed a pIC50 of 7.22.
Take `CCCc1nc(C)c2c(=O)nc(-c3cc(S(=O)(=O)N4CCN(CC)CC4)ccc3OCC)[nH]n12`: the pIC50 in test [4] was 6.89; in test [5], below 5.00; in test [6], 6.10; in [7], below 5.00.
As for `CC[C@@H]1CN2C(=N1)N(CC)C(=O)c1[nH]c(Cc3ccccc3)nc12`, the Ratio in test [1] was 2.4; in test [2], above 303. Besides, the pIC50 in test [3] is 7.48.
A word on the inhibition: it is the drop in the measured response relative to a control, in per cent. Lower therefore signals a weak effect. Take `CC[C@@H]1CN2C(=N1)N(CC)C(=O)c1nc(Cc3ccccc3)n(Cc3ccccc3)c12`: the inhibition in [8] is 4%.
In [8], `CN1C(=O)c2nc(Cc3ccccc3)n(Cc3ccccc3)c2N2C[C@@H](Cc3ccccc3)N=C12` returned an inhibition of 6%.
On to `CCN1C(=O)c2c(nc(Br)n2Cc2ccc(OC)cc2)N2C[C@@H](Cc3ccccc3)N=C12`, for which the Ratio in test [1] came out at 4.8.
Consider `CN1C(=O)c2[nH]c(Cc3ccccc3)nc2N2C[C@@H](Cc3ccccc3)N=C12`, for which the Ratio turned out to be 2.3 in test [1] and 11 in [2]. The compound further gave a pIC50 in [3] of 7.00.
Regarding `CCN1C(=O)c2nc(Br)n(Cc3ccccc3)c2N2C[C@@H](Cc3ccccc3)N=C12`, the Ratio in [1] is 4.5. This compound showed a pIC50 in test [3] of 6.84.
In the case of `CCN1C(=O)c2c(nc(C#Cc3ccccc3)n2Cc2ccc(OC)cc2)N2C[C@@H](Cc3ccccc3)N=C12`, the Ratio in test [1] was found to be 1.7. The compound also showed a pIC50 in test [3] of 7.85.
Consider `CCN1C(=O)c2c(nc(I)n2Cc2ccccc2)N2C[C@@H](Cc3ccccc3)N=C12`, for which the inhibition in test [8] worked out at 32%.
For the compound `O=C1c2nc(Cc3ccccc3)n(Cc3ccccc3)c2N2C[C@@H](Cc3ccccc3)N=C2N1CC(F)(F)F`, in test [8], the inhibition turned out to be 7%.
On to `CCN1C(=O)c2nc(Br)n(Cc3ccc(OC)cc3)c2N2C[C@@H](Cc3ccccc3)N=C12`, for which the Ratio in test [1] is 7.8. Further, the pIC50 in [3] is 7.32.
In the same order, the values of `CCN1C(=O)c2c(nc(Cc3ccccc3)n2Cc2ccc(OC)cc2)N2C[C@@H](Cc3ccccc3)N=C12` are 1.8 and 6.89.
As to `CCN1C(=O)c2nc(Br)n(Cc3ccc(O)cc3)c2N2C[C@@H](Cc3ccccc3)N=C12`, the Ratio in [1] was 51.3; in test [2], above 1590. In addition, the pIC50 in [3] was 8.11.
Regarding `CCC[C@@H]1CN2C(=N1)N(CC)C(=O)c1[nH]c(Cc3ccccc3)nc12`, the values for the Ratio in test [1] and in test [2] were 0.7 and above 167, respectively. In addition, the pIC50 in [3] was 7.22.
Take `CCN1C(=O)c2ncn(Cc3ccccc3)c2N2C[C@@H](Cc3ccccc3)N=C12`: the Ratio in test [1] was found to be 5. This compound also showed a pIC50 in [3] of 6.70.
Regarding `CCN1C(=O)c2nc(C#Cc3ccccc3)n(Cc3ccc(OC)cc3)c2N2C[C@@H](Cc3ccccc3)N=C12`, the Ratio in test [1] is 4.5. In test [3], this compound had a pIC50 of 7.70.
As to `CCCc1nn(C)c2c(=O)[nH]c(-c3cc(S(=O)(=O)N4CCN(C)CC4)ccc3OCC)nc12`, in test [5], the pIC50 was below 5.00.
As for `CCN1C(=O)c2c(nc(Cc3ccccc3)n2Cc2ccccc2)N2C[C@@H](Cc3ccccc3)N=C12`, the inhibition in test [8] was found to be 23%.
Regarding `CCN1C(=O)c2c(nc(Cc3ccccc3)n2Cc2ccc(O)cc2)N2C[C@@H](Cc3ccccc3)N=C12`, in test [1], the Ratio amounted to 7.4. This compound gave a pIC50 in test [3] of 7.54.
Consider `CCC[C@@H]1CN2C(=N1)N(CC)C(=O)c1nc(Cc3ccccc3)n(Cc3ccccc3)c12`, for which the Ratio in test [1] is 4.9; in [2], above 286. In addition, the pIC50 in test [3] is 7.46.
On to `CC(C)N1C(=O)c2[nH]c(Cc3ccccc3)nc2N2C[C@@H](Cc3ccccc3)N=C21`, for which the Ratio in test [1] amounted to 4. The compound also gave a pIC50 in test [3] of 7.66.
`CCN1C(=O)c2[nH]c(Cc3ccccc3)nc2N2C1=N[C@@H]1CCC[C@@H]12`: in test [2], the Ratio is 342. The compound also showed a pIC50 in [3] of 7.72.
On to `CCN1C(=O)c2c(nc(I)n2Cc2ccc(O)cc2)N2C[C@@H](Cc3ccccc3)N=C12`, for which the Ratio in test [1] was determined as 93.9. The compound further had a pIC50 in test [3] of 8.48.
In the case of `CC(C)N1C(=O)c2nc(Cc3ccccc3)n(Cc3ccccc3)c2N2C[C@@H](Cc3ccccc3)N=C21`, the inhibition in test [8] came to 13%.
For `CCN1C(=O)c2[nH]c(Cc3ccccc3)nc2N2C[C@@H](C(C)C)N=C12`, the Ratio in [1] was 1; in test [2] it was 59. The compound further gave a pIC50 in [3] of 7.55.
`CON1C(=O)c2nc(Cc3ccccc3)n(Cc3ccccc3)c2N2C[C@@H](Cc3ccccc3)N=C12`: the inhibition in test [8] is 17%.
With `CCN1C(=O)c2c(nc(Cl)n2Cc2ccc(O)cc2)N2C[C@@H](Cc3ccccc3)N=C12`, the Ratio is 93.5 in test [1] and above 4350 in test [2]. This compound showed a pIC50 in test [3] of 8.64.
The compound `Oc1nc2n(c3nc(Cc4ccccc4)nc1-3)C[C@@H](Cc1ccccc1)N2` returned an inhibition in test [8] of 22%.
In the case of `CN1C(=O)c2[nH]c(Cc3ccccc3)nc2N2C1=N[C@@H]1CCC[C@@H]12`, in test [2], the Ratio was found to be 1.3.
In turn, `O=C1c2nc(Cc3ccccc3)[nH]c2N2C[C@@H](Cc3ccccc3)N=C2N1C1CC1` yielded an inhibition in test [8] of 21%.
As to `CCN1C(=O)c2nc(Cc3ccccc3)n(Cc3ccccc3)c2N2C[C@@H](Cc3ccccc3)N=C12`, the figures for the Ratio in [1] and in [2] were 5.3 and above 313, respectively.
In general, IC50 refers to the concentration needed to halve the response being measured. On to `CN1CC(=O)N2[C@H](c3ccc4c(c3)OCO4)c3[nH]c4ccccc4c3C[C@@H]2C1=O`, for which the half-maximal inhibitory concentration (IC50) in [9], in [10] and in test [12] was above 10000 nM in each case. The pIC50 in [11], in [5], in [6] and in test [7] was below 5.00 each time.
With `CCN1C(=O)c2nc(Cc3ccccc3)n(Cc3ccccc3)c2N2C[C@@H](c3ccccc3)N=C12`, the Ratio in [1] turned out to be 1.3. For the same compound, in [3], the pIC50 is 7.40.
With `CCN1C(=O)c2nc(C#Cc3ccccc3)n(Cc3ccccc3)c2N2C[C@@H](Cc3ccccc3)N=C12`, the Ratio in test [1] was 15; in test [2], above 303.
As for `CCN1C(=O)c2c(nc(Br)n2Cc2ccc(O)cc2)N2C[C@@H](Cc3ccccc3)N=C12`, the IC50 in test [9] was above 10000 nM; in test [13], 180 nM; in [10], above 10000 nM; in test [14], 1400 nM; in [12], above 10000 nM. Moreover, the pIC50 is 6.27 in test [4]; below 5.00 in [11]; below 5.00 in test [5]; 5.66 in test [6]; below 5.00 in test [7]; 8.60 in test [3]. For the same compound, the Ratio in [1] is 72; in [2], above 4000.
Turning to `CCN1C(=O)c2c(nc(C#Cc3ccccc3)n2Cc2ccccc2)N2C[C@@H](Cc3ccccc3)N=C12`, the Ratio in [1] amounted to 3.6. In [3], the pIC50 was 7.40.
For `CCN1C(=O)c2c(nc(C#Cc3ccccc3)n2Cc2ccc(O)cc2)N2C[C@@H](Cc3ccccc3)N=C12`, the Ratio in [1] worked out at 19.8. Further, the pIC50 in test [3] is 8.28.
Regarding `CCN1C(=O)c2nc(CCc3ccccc3)n(Cc3ccccc3)c2N2C[C@@H](Cc3ccccc3)N=C12`, in test [1], the Ratio stood at 7.4. In test [3], this compound had a pIC50 of 7.13.
Turning to `O=C1c2[nH]c(Cc3ccccc3)nc2N2C[C@@H](Cc3ccccc3)N=C2N1CC(F)(F)F`, the inhibition in [8] worked out at 34%.
For the compound `CCN1C(=O)c2c(nc(C)n2Cc2ccc(O)cc2)N2C[C@@H](Cc3ccccc3)N=C12`, the Ratio in [1] stood at 40. Moreover, the pIC50 in test [3] is 7.82.
Take `CCN1C(=O)c2nc(C#Cc3ccccc3)n(Cc3ccc(O)cc3)c2N2C[C@@H](Cc3ccccc3)N=C12`: the Ratio is 23 in [1] and above 1540 in test [2]. In test [3], this compound had a pIC50 of 8.19.
In the case of `CCN1C(=O)c2nc(Cc3ccccc3)n(Cc3ccc(O)cc3)c2N2C[C@@H](Cc3ccccc3)N=C12`, the Ratio in test [1] was 7.9. Also, the pIC50 in [3] was 7.55.
Turning to `C=CCN1C(=O)c2nc(Cc3ccccc3)n(Cc3ccccc3)c2N2C[C@@H](Cc3ccccc3)N=C12`, the inhibition in test [8] amounted to 17%.
`O=C1c2nc(Cc3ccccc3)n(Cc3ccccc3)c2N2C[C@@H](Cc3ccccc3)N=C2N1C1CC1` showed an inhibition in test [8] of 12%.
Regarding `CCCN1C(=O)c2[nH]c(Cc3ccccc3)nc2N2C[C@@H](Cc3ccccc3)N=C12`, the inhibition in test [8] was determined as 25%.
On to `CCN1C(=O)c2nc(Cc3ccccc3)n(Cc3ccc(OC)cc3)c2N2C[C@@H](Cc3ccccc3)N=C12`, for which, in [1], the Ratio was 7.5. The pIC50 in [3] is 7.42.
